The source of these data is ChEMBL document CHEMBL4177600, “Identification of novel PI3K inhibitors through a scaffold hopping strategy” (Bioorg Med Chem Lett, 2017).

≈ marks a conversion by molar mass, not a printed value.

A word on the Cmax: it is the peak of the concentration-time curve. One may read the Tmax as the time at which the peak concentration occurs. Usually AUC(0-inf) stands for total exposure, with the tail of the curve extrapolated. As usually defined, the bioavailability is dose-corrected exposure relative to a reference, in per cent. The low end stands for poor availability, the high end for good availability. As usually defined, the half-life is how long it takes for the measured level to halve. A higher half-life goes with slow loss. Usually Vd stands for the apparent volume that relates the amount in the body to the concentration in plasma or blood. What is called EC50 is the concentration at which the effect is half-maximal. A lower EC50 goes with greater potency.

The nature of series [1]: Cmax in BALB-C mouse at 9 mg/kg, po by LC-MS/MS analysis. The format is ADME, organism-based. On the set-up: dose 9 mg/kg, route oral. To be noted: in vivo. The procedure, abridged: (§1)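 BALB-C mice dosed IV (10% NMP/50% PEG300/40% saline) or PO (10% NMP/90% PEG300). Plasma sampled at 6 (IV) or 8 (PO) time points; compound measured by LC/MS/MS. Parameters from bicompartmental model fit; each value is the mean of 3 independent samples.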

For series [2], the system named is Mus musculus. The experiment in a line: Clearance in BALB-C mouse at 3 mg/kg, iv by LC-MS/MS analysis relative to hepatic blood flow. The format is ADME, organism-based. To be noted: in vivo.
Series [3] is described as follows: Tmax in BALB-C mouse at 9 mg/kg, po by LC-MS/MS analysis. The following applies: in vivo. Format: ADME, organism-based. The procedure, abridged:
(§2)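 BALB-C mice dosed IV in 10% NMP/50% PEG300/40% saline or PO in 10% NMP/90% PEG300. Plasma sampled at 6 (IV) or 8 (PO) time points and quantified by LC/MS/MS. Parameters come from a bicompartmental model fit; values are means of 3 independent samples. Plasma levels were compared with AKT-P EC50 from U2OS cells converted to ng/ml.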

A short description of series [4]: AUC (infinity) in BALB-C mouse at 3 mg/kg, iv by LC-MS/MS analysis. The format is ADME, organism-based. On the set-up: dose 3 mg/kg, time infinity, route intravenous. To be noted: in vivo. The procedure, abridged: as §1
The nature of series [5]: AUC (infinity) in BALB-C mouse at 9 mg/kg, po by LC-MS/MS analysis. On the set-up: dose 9 mg/kg, time infinity, route oral. Format: ADME, organism-based. To be noted: in vivo. In short, it runs like this: as §1
Series [6] in a line: Oral bioavailability in BALB-C mouse at 9 mg/kg by LC-MS/MS analysis. The format is ADME, organism-based. To be noted: in vivo. The procedure, abridged:
as §2

Series [7] can be described thus: Half-life in BALB-C mouse at 3 mg/kg, iv by LC-MS/MS analysis. Format: ADME, organism-based. To be noted: in vivo. In short, it runs like this: as §1
A short description of series [8]: Volume of distribution in BALB-C mouse at 3 mg/kg, iv by LC-MS/MS analysis. To be noted: in vivo. The format is ADME, organism-based. The procedure, abridged:
as §2

Series [9] can be described thus: AUC (infinity) in BALB-C mouse at 5 mg/kg, po by LC-MS/MS analysis. The format is ADME, organism-based. On the set-up: dose 5 mg/kg, route oral, time infinity. The following applies: in vivo. The procedure, abridged:
as §1

Series [10] can be described thus: Half-life in BALB-C mouse at 5 mg/kg, po by LC-MS/MS analysis. The format is ADME, organism-based. To be noted: in vivo. The procedure, abridged: as §1
Series [11] can be described thus: Oral bioavailability in BALB-C mouse at 5 mg/kg by LC-MS/MS analysis. The following applies: in vivo. Format: ADME, organism-based. In short, it runs like this: as §2
Series [12] has as its system U2OS. The experiment in a line: Inhibition of AKT phosphorylation in human U2OS cells.
The subject of series [13] is Mus musculus. The experiment in a line: Time at which plasma concentration stays above cellular EC50 for inhibition of AKT phosphorylation in BALB-C mouse at 5 mg/kg, po measured up to 24 hrs by LC-MS/MS analysis. Format: organism-based. The following applies: in vivo. The procedure, abridged:
as §2

Series [14] in a line: AUC (infinity) in BALB-C mouse at 10 mg/kg, po by LC-MS/MS analysis. The following applies: in vivo. On the set-up: dose 10 mg/kg, time infinity, route oral. Format: ADME, organism-based. The procedure, abridged:
as §1

The subject of series [15] is U2OS. Put plainly: Inhibition of AKT phosphorylation in human U2OS cells. The source holds these as a separate data set.
Series [16] is described as follows: Oral bioavailability in BALB-C mouse at 10 mg/kg by LC-MS/MS analysis. The following applies: in vivo. The format is ADME, organism-based. In short, it runs like this:
as §2

In series [17] the test system is Mus musculus. Put plainly: Time at which plasma concentration stays above cellular EC50 for inhibition of AKT phosphorylation in BALB-C mouse at 10 mg/kg, po measured up to 24 hrs by LC-MS/MS analysis. The format is organism-based. The following applies: in vivo. In short, it runs like this: as §2
The nature of series [18]: Cmax in BALB-C mouse at 10 mg/kg, po by LC-MS/MS analysis. Format: ADME, organism-based. On the set-up: dose 10 mg/kg, route oral. To be noted: in vivo. The procedure, abridged: as §1

Turning to `CS(=O)(=O)N1CCN(Cc2cc3c(N4CCOCC4)nc(-c4cnc(N)nc4)cn3n2)CC1`, in series [1], the concentration peaked (Cmax) at 938 ng/mL. Further, in the series on Mus musculus [2], the CL is listed as less than 50%. In addition, the Tmax in [3] stood at 1 h. In addition, the AUC(0-inf) in series [4] is 5820 ng·h/mL; in series [5], 5150 ng·h/mL. In [6], this compound had a bioavailability of 29.5%. The compound further showed a half-life in series [7] of 0.51 h. The compound also returned a volume of distribution (Vd) in [8] of 0.6 L/kg.

Compound `CS(=O)(=O)N1CCN(Cc2nc3c(N4CCOCC4)nc(-c4cnc(N)nc4)c(Cl)n3n2)CC1` showed an AUC(0-inf) in series [9] of 5650 ng·h/mL. Besides, in series [10], the half-life is 2.7 h. Moreover, in series [11], the bioavailability was 73.1%. Further, in the series on U2OS [12], the EC50 was 0.03491 µg/mL (≈ 0.0686 µM). Further, the Time in the series with Mus musculus [13] is more than 12 h.

For `CS(=O)(=O)N1CCN(Cc2nc3c(N4CCOCC4)nc(-c4cnc(N)nc4)cn3n2)CC1`, in [14], the total exposure AUC(0-inf) stood at 4690 ng·h/mL. Moreover, the EC50 in the series on U2OS [15] stood at 0.04138 µg/mL (≈ 0.0872 µM). Further, the bioavailability in series [16] turned out to be 88%. The compound also had a Time in the series with Mus musculus [17] of more than 12 h. Besides, the Cmax in [18] stood at 674 ng/mL.
